Data reported in PMC5421726 (Clinical and Translational Science, 2017).
Each block holds one molecule with its values, some of them ahead of it.

Assays:
HbA1c [1] = experiment: PK/PD model relating tPDE4i to HbA1c in db/db mice; assay type: in vivo
How it was run: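 Once-daily dosing of db/db mice for 28 days: test compound at 1, 3 or 10 mg/kg/day, reference PDE4 inhibitor at 0.3, 1 or 3 mg/kg/day, its N-oxide metabolite at 3 mg/kg/day, vehicle 4% methocel. HbA1c read on days -1, 14 and 28. Emax model links HbA1c rise over time to individual tPDE4i. Fit by nonlinear mixed-effects modelling with FOCE-interaction; checked by visual predictive check (200 simulations).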

[2] = Unbound fraction in mouse plasma in vitro; assay type: in vitro ADME
diabetic mouse model = conditions: cited from earlier work
PDE4 = experiment: Total PDE4 inhibition; assay type: in vivo; conditions: db/db mice, geometric mean; for Complete tPDE4i: roflumilast + roflumilast N-oxide
HbA1c [3] = conditions: clinical setting; cited from earlier work
[4] = Population pharmacokinetic analysis in db/db mice; assay type: in vivo; conditions: after roflumilast-N-oxide dosing
[5] = roflumilast N-oxide 3 mg/kg/day

SMILES: O=C(Nc1c(Cl)c[n+]([O-])cc1Cl)c1ccc(OC(F)F)c(OCC2CC2)c1 [roflumilast(‐N‐oxide)]
PDE50 (tPDE4i leading to half-maximum effect on HbA1c) (HbA1c [1]; final PK/PD model estimate, 28 days): 27.1

fraction unbound [2]: 0.037
SMILES: O=C(Nc1c(Cl)cncc1Cl)c1ccc(OC(F)F)c(OCC2CC2)c1 [roflumilast]
Dose required to reach half-maximum effect on HbA1c (HbA1c [1]; calculated from PDE50): 5.9 mg/kg | Antidiabetic efficacy (diabetic mouse model): significant antidiabetic efficacy | tPDE4irof (PDE4; roflumilast 0.3 mg/kg/day): 0.744 | tPDE4irofNO (PDE4; roflumilast 0.3 mg/kg/day): 0.731 | Complete tPDE4i (PDE4; roflumilast 0.3 mg/kg/day): 1.49 | tPDE4irof (PDE4; roflumilast 1 mg/kg/day): 2.23 | tPDE4irofNO (PDE4; roflumilast 1 mg/kg/day): 2.31 | tPDE4irof (PDE4; roflumilast 3 mg/kg/day): 6.56 | tPDE4irofNO (PDE4; roflumilast 3 mg/kg/day): 7.18 | Complete tPDE4i (PDE4; roflumilast 3 mg/kg/day): 13.8 | HbA1c levels (HbA1c [3]): significantly reduced

SMILES: O=C(Nc1c(Cl)c[n+]([O-])cc1Cl)c1ccc(OC(F)F)c(OCC2CC2)c1 [roflumilast‐N‐oxide]
Exposure of roflumilast relative to roflumilast-N-oxide [4]: 2.6 % of roflumilast‐N‐oxide | Apparent roflumilast clearance ([4]; two-compartment model): 41.8 L/h | Apparent roflumilast-N-oxide clearance ([4]; two-compartment model): 1.09 L/h | tPDE4irof (PDE4; [5]): 0.375 | tPDE4irofNO (PDE4; [5]): 22.1 | Complete tPDE4i (PDE4; [5]): 22.5
